# Data reported in PMC8159881 (ACS nano, 2021).
# Legend:
# INS-1E cells = experiment: Glucose-stimulated insulin secretion assay; format: cell-based
# Method in brief: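 Lentivirally transduced proinsulin-NanoLuc INS-1E cells were plated overnight (37 °C, 5% CO₂), washed, and held 1 h in KRB (HEPES, BSA) with 2.8 mM glucose. They got peptide for 5 min (2 μM; 5 or 10 μM in one set; DMSO mock), then 20 min in KRB with 20 mM glucose, or 2.8 mM as control. Supernatant luciferase read with coelenterazine.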
# [1] = Partitioning and budding in phase-separated GUVs; conditions: for inward budding from the Ld phase of phase-separated GUVs: 10 μM Cy-5-labeled peptide, 30 min
# Method in brief: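 Peptide was applied to the GUVs for 30 min before imaging. Fluorescein at 0.3 μM was added to the external buffer to mark true inward budding, seen as fluorescein-containing intraluminal vesicles.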
substance,measurement,setting,value
Cy5-CVWSLFNTLFM [AH(59-68)],binding to the plasma membrane of INS-1E cells,INS-1E cells; cells pretreated with peptide,effectively bound to the plasma membrane
Cy5-DHVVWSLFNTLFMNPC [AH(56-71)],inward budding from the Ld phase of phase-separated GUVs,[1],caused inward budding from this domain
same,binding of peptide to GUVs in the absence of cholesterol,Inward budding; GUVs without cholesterol,not affected
same,inward budding of GUVs without cholesterol containing DOPE,"Inward budding; GUVs without cholesterol, DOPE 20 mol%",could be rescued
same,inward budding of GUVs without cholesterol,Inward budding; peptide added to GUVs without cholesterol,failed to induce efficient inward budding
Cy5-LVWHMFLSDNFTNPV [Scrambled AH(56-71)],inward budding from the Ld phase of phase-separated GUVs,[1],failed to cause inward budding from this phase
FITC-Ahx-DHVVWSLFNTLFMNPC(PAL)CLGF [AH(56-75)],phase partitioning in phase-separated GUVs,[1]; fluorescently-tagged peptide palmitoylated at Cys71,clearly partitioned to the Ld phase and appeared to concentrate at the phase boundary
"lyso-PC [LPC, reference compound]",glucose-stimulated insulin secretion,INS-1E cells; cells pretreated with 20 μM LPC,promoted insulin secretion
same,budding of GUV membrane on addition of lipid,Inward budding; LPC titrated on preformed GUVs containing POPC and cholesterol,outward budding of the GUV membrane in an LPC dose-dependent manner
